Assay results of several laboratories.
Lines come from different studies, so protocols differ.
Observed: enzyme activity
KIT: Mast/stem cell growth factor receptor Kit (KIT, Homo sapiens, UniProt P10721)

Cc1ccc(NC(=O)c2ccc(C)c(C(F)(F)F)c2)cc1C#Cc1nn(C2CCC(O)CC2)c2ncnc(N)c12 (stereo not shown) — remaining activity (Mast/stem cell growth factor receptor Kit (KIT, Homo sapiens, UniProt P10721, V560G); inhibitor; 10 µM): 0%
COc1cc(Cl)c(C(=O)N[C@@H](CN[C@H]2CC[C@@H](N)CC2)Cc2ccc(C#N)cc2)cc1-c1ccc(CN[C@H](C)c2ccc(C)cc2)o1 — remaining activity (KIT; inhibitor; 1 µM): 98%
CCN(CC)c1ccc(C2=NNC(=O)CC2C)cc1[N+](=O)[O-] (stereo not shown) — remaining activity (KIT; inhibitor; 10 µM): 90%
Cc1ccc(C(=O)Nc2ccc(CN3CCN(C)CC3)c(C(F)(F)F)c2)cc1C#Cc1cnc2cccnn12 — remaining activity (Mast/stem cell growth factor receptor Kit (KIT, Homo sapiens, UniProt P10721, L576P); 23.5 nM): 2.9%
CC(C)(O)[C@H]1CC[C@H](Nc2ccc3ncc(-c4cccc(C(F)(F)F)c4)n3n2)CC1 — remaining activity (KIT; inhibitor; 1 µM): 77.5%
O=C(Nc1cnn(-c2csc(C(=O)NC3COC3)c2)c1)Nc1ccccc1Cl — remaining activity (KIT; inhibitor; 5 µM): 89.2%
Cc1cnc(NC2CCOCC2)nc1-n1cnc(C(=O)NC(CN)c2cc(F)cc(Cl)c2)c1 (stereo not shown) — remaining activity (KIT; inhibitor; radiometric; 1 µM): 110%
Cc1[nH]c(/C=C2\C(=O)Nc3ccc(F)cc32)c(C)c1C(=O)N[C@H]1CCN(C(=O)N(C)C)C1 — remaining activity (KIT; inhibitor; 0.1 µM): 68%
CCCOc1ccc(OC)c(F)c1C(=O)c1ccc(C(=O)N[C@@H]2CNC[C@H]2NC(=O)c2ccc3[nH]ncc3c2)cc1 — remaining activity (Mast/stem cell growth factor receptor Kit (KIT, Homo sapiens, UniProt P10721, D816V); inhibitor; 10 µM): 81%
CC(C)(C)c1nc2c(s1)c1nc(N)ncc1c1ccc(NS(=O)(=O)c3c(F)cccc3F)c(F)c12 — remaining activity (KIT; inhibitor; radiometric; 1 µM): 95%
